≈ marks a conversion by molar mass, not a printed value.
How the values were obtained:
Assay type in all cases: functional
Staphylococcus aureus = test: Antimicrobial activity against Staphylococcus aureus ATCC 25923 after 24 hrs by serial dilution method; conditions: ATCC 25923, 24 h
Aspergillus niger = test: Antimicrobial activity against Aspergillus niger MTCC 282 after 24 hrs by serial dilution method
[1] = system: Mycobacterium tuberculosis; test: Antitubercular activity against Mycobacterium tuberculosis H37Rv ATCC 27294 by agar microdilution method
In short: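 Twofold dilutions in Middlebrook 7H10 agar with OADC supplement, 3 mL per well in 24-well plates, in duplicate. Final concentrations 1000, 500, 250, 125 and 62.5. Known CFU of H37Rv culture dispensed on top of agar in a negative-pressure biosafety hood. Incubated at 37 °C in a CO2 incubator. MIC read as the lowest concentration completely inhibiting growth and colony formation.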

Escherichia coli = test: Antimicrobial activity against Escherichia coli ATCC 25922 after 24 hrs by serial dilution method; conditions: ATCC 25922, 24 h
Pseudomonas aeruginosa = test: Antimicrobial activity against Pseudomonas aeruginosa MTCC 441 after 24 hrs by serial dilution method; conditions: MTCC 441, 24 h
Streptococcus pyogenes = test: Antimicrobial activity against Streptococcus pyogenes MTCC 443 after 24 hrs by serial dilution method; conditions: MTCC 443, 24 h

| Molecule | MIC (Staphylococcus aureus) [µg/mL] | MIC (Aspergillus niger; MTCC 282, 24 h) [µg/mL] | MIC [1] [µg/mL] | MIC (Escherichia coli) [µg/mL] | MIC (Pseudomonas aeruginosa) [µg/mL] | MIC (Streptococcus pyogenes) [µg/mL] | MIC (Aspergillus niger) [µg/mL] |
| --- | --- | --- | --- | --- | --- | --- | --- |
| COc1ccc(C2C(C#N)=C(N)Oc3cc(O)ccc32)cc1 (stereo not given) | 125 (≈ 425 µM) | 500 (≈ 1700 µM) | 250 (≈ 849 µM) | 250 (≈ 849 µM) | 250 (≈ 849 µM) | 125 (≈ 425 µM) | – |
| COc1ccc(C2c3ccc4cccnc4c3Oc3[nH]c(=O)nc(N)c32)cc1 (stereo not given) | 62.5 (≈ 168 µM) | 250 (≈ 671 µM) | – | 125 (≈ 336 µM) | 125 (≈ 336 µM) | 125 (≈ 336 µM) | – |
| COC1=CC(=O)C[C@@H](C)[C@]12Oc1c(Cl)c(OC)cc(OC)c1C2=O [GRISEOFULVIN] | – | 100 (≈ 283 µM) | – | – | – | – | – |
| COc1ccc(C2C(C#N)=C(N)Oc3c2ccc2ccccc32)cc1 (stereo not given) | 500 (≈ 1520 µM) | 500 (≈ 1520 µM) | 1000 (≈ 3050 µM) | 500 (≈ 1520 µM) | 1000 (≈ 3050 µM) | 500 (≈ 1520 µM) | – |
| O=C(O)c1cn(C2CC2)c2cc(N3CCNCC3)c(F)cc2c1=O [CIPROFLOXACIN] | 50 (≈ 151 µM) | – | – | 25 (≈ 75.4 µM) | – | 50 (≈ 151 µM) | – |
| CO[C@H]1/C=C/O[C@@]2(C)Oc3c(C)c(O)c4c(O)c(c(/C=N/N5CCN(C)CC5)c(O)c4c3C2=O)NC(=O)/C(C)=C\C=C\[C@H](C)[C@H](O)[C@@H](C)[C@@H](O)[C@@H](C)[C@H](OC(C)=O)[C@@H]1C [RIFAMPIN] | – | – | 40 (≈ 48.6 µM) | – | – | – | – |
| COc1ccc(C2C(C#N)=C(N)Oc3c2ccc2cccnc32)cc1 (stereo not given) | 125 (≈ 380 µM) | 500 (≈ 1520 µM) | 250 (≈ 759 µM) | 250 (≈ 759 µM) | 250 (≈ 759 µM) | 125 (≈ 380 µM) | – |
| COc1ccc(C2C(C#N)=C(N)Oc3ccccc32)cc1 (stereo not given) | 250 (≈ 898 µM) | 1000 (≈ 3590 µM) | 500 (≈ 1800 µM) | 500 (≈ 1800 µM) | 500 (≈ 1800 µM) | 250 (≈ 898 µM) | – |
| NYSTATIN | – | – | – | – | – | – | 100 |
| CC1(C)S[C@@H]2[C@H](NC(=O)[C@H](N)c3ccccc3)C(=O)N2[C@H]1C(=O)O [AMPICILLIN] | 100 (≈ 286 µM) | – | – | 100 (≈ 286 µM) | 100 (≈ 286 µM) | 250 (≈ 715 µM) | – |
| COc1ccc(C2C(C#N)=C(N)Oc3ccc4ccccc4c32)cc1 (stereo not given) | 250 (≈ 761 µM) | 1000 (≈ 3050 µM) | 1000 (≈ 3050 µM) | 150 (≈ 457 µM) | 500 (≈ 1520 µM) | 250 (≈ 761 µM) | – |
